Laboratory results reported in ChEMBL document CHEMBL4627265, “Optimization of 8-oxoadenines with toll-like-receptor 7 and 8 activity” (Bioorg Med Chem Lett, 2020).
Active and inactive are the calls of the source.

Tests used:
Format in all cases: cell-based
[1] = biological target: T1, Toll-like receptor 7 (Homo sapiens) (UniProt Q9NYK1); assay: Agonist activity at TLR7 in human PBMC assessed as induction of plasmacytoid dendritic cell maturation by measuring CD86 level at 0.1 uM after 6 hrs by flow cytometry
T1 sequence (whole entry): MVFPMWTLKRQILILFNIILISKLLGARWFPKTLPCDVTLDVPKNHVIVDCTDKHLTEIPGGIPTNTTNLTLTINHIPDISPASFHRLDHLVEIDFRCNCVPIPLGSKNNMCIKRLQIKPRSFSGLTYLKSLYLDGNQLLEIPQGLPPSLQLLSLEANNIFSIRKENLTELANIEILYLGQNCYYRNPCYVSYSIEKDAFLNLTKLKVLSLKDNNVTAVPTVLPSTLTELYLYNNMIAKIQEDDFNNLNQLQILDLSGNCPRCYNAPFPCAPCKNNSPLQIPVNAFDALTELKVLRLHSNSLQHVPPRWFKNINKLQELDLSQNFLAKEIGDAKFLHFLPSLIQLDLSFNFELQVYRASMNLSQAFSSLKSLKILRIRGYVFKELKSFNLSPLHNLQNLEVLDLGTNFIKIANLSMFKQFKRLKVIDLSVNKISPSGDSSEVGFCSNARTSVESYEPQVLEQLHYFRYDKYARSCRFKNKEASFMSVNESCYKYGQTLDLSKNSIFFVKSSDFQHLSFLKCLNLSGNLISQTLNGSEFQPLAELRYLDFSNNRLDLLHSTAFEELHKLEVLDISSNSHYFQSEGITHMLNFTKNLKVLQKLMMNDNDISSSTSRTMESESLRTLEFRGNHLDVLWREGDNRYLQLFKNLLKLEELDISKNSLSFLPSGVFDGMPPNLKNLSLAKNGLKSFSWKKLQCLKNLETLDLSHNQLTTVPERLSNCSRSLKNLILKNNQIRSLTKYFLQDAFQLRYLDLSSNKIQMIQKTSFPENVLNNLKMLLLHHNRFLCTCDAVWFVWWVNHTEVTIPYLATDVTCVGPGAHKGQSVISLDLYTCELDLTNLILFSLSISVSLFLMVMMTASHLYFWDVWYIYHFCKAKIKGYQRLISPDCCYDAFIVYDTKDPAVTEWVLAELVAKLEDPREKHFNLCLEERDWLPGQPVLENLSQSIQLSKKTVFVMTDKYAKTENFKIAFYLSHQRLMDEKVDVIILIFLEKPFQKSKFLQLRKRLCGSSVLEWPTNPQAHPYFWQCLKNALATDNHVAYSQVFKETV
Procedure, shortened: (§1)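 hPBMCs stimulated 6 h at a single 0.1 μM dose; HLA-DR, MHC-I, CD80 and CD86 on mDCs and pDCs measured by flow cytometry, expressed as fold change versus unstimulated cells. Mean ± SD of three independent experiments in three different donors.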

[2] = biological target: T1, Toll-like receptor 7 (Homo sapiens); assay: Agonist activity at TLR7 in human PBMC assessed as induction of plasmacytoid dendritic cell maturation by measuring HLA-DR level at 0.1 uM after 6 hrs by flow cytometry; procedure, shortened: as §1
[3] = biological target: T2, Toll-like receptor 8 (Homo sapiens) (UniProt Q9NR97); assay: Agonist activity at TLR8 in human PBMC assessed as induction of myeloid dendritic cell maturation by measuring MHC-1 level at 0.1 uM after 6 hrs by flow cytometry; procedure, shortened: as §1
T2 sequence (whole entry): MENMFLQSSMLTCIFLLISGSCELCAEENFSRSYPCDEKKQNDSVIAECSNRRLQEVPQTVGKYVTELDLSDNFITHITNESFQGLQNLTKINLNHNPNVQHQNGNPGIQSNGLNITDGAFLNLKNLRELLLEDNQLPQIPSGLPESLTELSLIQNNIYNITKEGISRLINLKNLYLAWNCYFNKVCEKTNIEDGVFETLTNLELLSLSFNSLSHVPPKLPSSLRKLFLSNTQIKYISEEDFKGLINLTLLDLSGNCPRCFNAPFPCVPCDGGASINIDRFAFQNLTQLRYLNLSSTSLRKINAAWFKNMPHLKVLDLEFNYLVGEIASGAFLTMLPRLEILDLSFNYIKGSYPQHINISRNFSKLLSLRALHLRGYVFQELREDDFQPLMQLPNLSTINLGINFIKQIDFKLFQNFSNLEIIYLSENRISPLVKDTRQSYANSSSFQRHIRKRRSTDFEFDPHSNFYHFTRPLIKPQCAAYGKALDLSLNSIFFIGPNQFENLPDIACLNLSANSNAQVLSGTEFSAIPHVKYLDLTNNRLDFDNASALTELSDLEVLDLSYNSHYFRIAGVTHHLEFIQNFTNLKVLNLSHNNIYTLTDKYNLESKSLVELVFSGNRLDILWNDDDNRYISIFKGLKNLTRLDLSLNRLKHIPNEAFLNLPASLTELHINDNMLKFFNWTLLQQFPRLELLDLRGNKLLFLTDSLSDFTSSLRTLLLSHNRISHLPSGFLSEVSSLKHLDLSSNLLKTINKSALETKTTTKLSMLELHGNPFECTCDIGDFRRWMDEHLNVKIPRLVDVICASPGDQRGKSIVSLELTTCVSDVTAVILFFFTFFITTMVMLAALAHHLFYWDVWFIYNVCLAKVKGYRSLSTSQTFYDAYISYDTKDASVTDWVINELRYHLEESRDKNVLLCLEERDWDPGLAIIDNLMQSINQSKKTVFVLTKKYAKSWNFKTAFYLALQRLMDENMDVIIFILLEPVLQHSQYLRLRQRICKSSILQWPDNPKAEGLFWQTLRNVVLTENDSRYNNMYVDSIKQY

[4] = biological target: T2, Toll-like receptor 8 (Homo sapiens); assay: Agonist activity at TLR8 in human PBMC assessed as induction of myeloid dendritic cell maturation by measuring CD80 level at 0.1 uM after 6 hrs by flow cytometry; procedure, shortened: as §1
[5] = biological target: T2, Toll-like receptor 8 (Homo sapiens); assay: Agonist activity at TLR8 in human PBMC assessed as induction of myeloid dendritic cell maturation by measuring CD86 level at 0.1 uM after 6 hrs by flow cytometry; procedure, shortened: as §1
[6] = biological target: Toll-like receptor 3 (Homo sapiens) (UniProt O15455); assay: Agonist activity at human TLR3 expressed in HEK293 cells by SEAP reporter gene assay
Chain of Toll-like receptor 3 (Homo sapiens) (O15455 whole entry): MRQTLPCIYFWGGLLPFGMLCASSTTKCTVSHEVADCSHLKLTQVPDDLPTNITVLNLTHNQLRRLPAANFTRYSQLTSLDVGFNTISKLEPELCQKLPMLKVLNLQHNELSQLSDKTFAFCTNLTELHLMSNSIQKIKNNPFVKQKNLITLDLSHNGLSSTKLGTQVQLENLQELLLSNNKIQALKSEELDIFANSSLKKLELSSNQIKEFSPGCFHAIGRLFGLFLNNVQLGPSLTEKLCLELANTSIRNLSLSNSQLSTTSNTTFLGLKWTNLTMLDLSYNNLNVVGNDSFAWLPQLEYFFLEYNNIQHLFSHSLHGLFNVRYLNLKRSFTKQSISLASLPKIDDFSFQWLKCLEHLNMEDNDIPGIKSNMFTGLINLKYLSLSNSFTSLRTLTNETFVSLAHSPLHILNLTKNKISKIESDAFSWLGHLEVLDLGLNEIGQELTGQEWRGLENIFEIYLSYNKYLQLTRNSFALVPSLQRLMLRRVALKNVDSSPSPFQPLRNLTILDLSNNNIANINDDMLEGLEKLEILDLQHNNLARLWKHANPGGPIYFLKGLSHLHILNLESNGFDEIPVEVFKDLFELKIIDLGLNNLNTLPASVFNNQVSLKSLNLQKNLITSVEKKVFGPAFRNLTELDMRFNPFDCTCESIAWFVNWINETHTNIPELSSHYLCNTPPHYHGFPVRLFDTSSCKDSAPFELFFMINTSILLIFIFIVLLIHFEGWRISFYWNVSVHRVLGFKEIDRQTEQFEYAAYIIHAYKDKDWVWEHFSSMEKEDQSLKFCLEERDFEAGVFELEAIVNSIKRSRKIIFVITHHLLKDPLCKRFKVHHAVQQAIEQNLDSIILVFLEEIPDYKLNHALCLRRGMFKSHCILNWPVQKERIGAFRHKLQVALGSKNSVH

Measured: Activity

Nc1nc(OCCCCO)nc2c1[nH]c(=O)n2CC1CCNCC1
inactive: [1] | [2] | [3] | [4] | [5] | [6]
